# Experimental data taken from ChEMBL document CHEMBL1123812, “Pyrroloisoquinoline antidepressants. 2. In-depth exploration of structure-activity relationships” (J Med Chem, 1987).
# Active and inactive are the calls of the source.
# How the values were obtained:
# [1] = target: Sodium-dependent dopamine transporter (Rattus norvegicus, UniProt P23977); test: Inhibition of the uptake of tritiated dopamine (DA) in rat synaptosomes; type: subcellular, Brain
# [2] = test system: Mus musculus; test: (§1) Ability to antagonise intraperitoneal dose; inactive (<10% antagonism) at 30 mgjkg is represented as I-30.; type: functional, organism-based
# Summary of the method: (§2)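 Swiss Webster male albino mice, nonfasted, 18–24 g, 10 per dose and in saline control. Compound given ip 30 min before TBZ 32 mg/kg ip. Motor activity and ptosis scored. Response corrected by Abbott's formula when control response was 90% or less. Doses expressed as free base.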
# [3] = test system: Mus musculus; test: as §1; type: functional, organism-based; summary of the method: as §2; remark: listed apart in the source
# [4] = target: Norepinephrine transporter (Rattus norvegicus, UniProt Q9WTR4); test: Inhibition of uptake of tritiated norepinephrine (NE) in rat synaptosomes; type: subcellular, Brain
# [5] = target: D(2) dopamine receptor (Rattus norvegicus, UniProt P61169); test: Binding affinity towards Dopamine receptor D2
# [6] = target: T1, Adrenergic receptor alpha-2 (Rattus norvegicus, UniProt P22086+P19328+P22909); test: Binding affinity towards alpha-2 adrenergic receptor; type: protein assay
# T1 sequence (P22086 whole entry): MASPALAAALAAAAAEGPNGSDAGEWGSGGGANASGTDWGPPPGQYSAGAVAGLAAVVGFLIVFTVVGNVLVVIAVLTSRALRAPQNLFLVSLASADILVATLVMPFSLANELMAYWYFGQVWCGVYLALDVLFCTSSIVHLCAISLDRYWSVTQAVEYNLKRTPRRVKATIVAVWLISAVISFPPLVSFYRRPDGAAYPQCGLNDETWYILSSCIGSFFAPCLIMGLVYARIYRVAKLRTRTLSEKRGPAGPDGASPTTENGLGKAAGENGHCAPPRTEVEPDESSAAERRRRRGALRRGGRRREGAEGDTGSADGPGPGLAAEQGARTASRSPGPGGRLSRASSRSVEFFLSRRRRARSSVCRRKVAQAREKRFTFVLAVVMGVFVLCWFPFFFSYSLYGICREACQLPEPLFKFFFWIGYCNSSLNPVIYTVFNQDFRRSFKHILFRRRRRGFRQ
# T1 sequence (P19328 whole entry): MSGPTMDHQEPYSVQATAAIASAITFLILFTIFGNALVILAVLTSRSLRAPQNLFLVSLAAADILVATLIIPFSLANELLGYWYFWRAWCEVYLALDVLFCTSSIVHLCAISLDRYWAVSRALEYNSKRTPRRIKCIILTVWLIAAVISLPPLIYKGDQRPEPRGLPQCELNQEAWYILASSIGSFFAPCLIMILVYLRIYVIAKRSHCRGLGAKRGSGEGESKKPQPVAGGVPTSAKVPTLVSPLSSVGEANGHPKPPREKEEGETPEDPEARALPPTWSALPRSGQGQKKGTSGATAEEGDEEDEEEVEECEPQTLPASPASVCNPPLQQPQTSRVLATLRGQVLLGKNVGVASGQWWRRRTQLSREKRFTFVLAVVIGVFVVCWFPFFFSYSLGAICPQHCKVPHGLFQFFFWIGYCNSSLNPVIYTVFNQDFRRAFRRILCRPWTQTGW
# T1 sequence (P22909 whole entry): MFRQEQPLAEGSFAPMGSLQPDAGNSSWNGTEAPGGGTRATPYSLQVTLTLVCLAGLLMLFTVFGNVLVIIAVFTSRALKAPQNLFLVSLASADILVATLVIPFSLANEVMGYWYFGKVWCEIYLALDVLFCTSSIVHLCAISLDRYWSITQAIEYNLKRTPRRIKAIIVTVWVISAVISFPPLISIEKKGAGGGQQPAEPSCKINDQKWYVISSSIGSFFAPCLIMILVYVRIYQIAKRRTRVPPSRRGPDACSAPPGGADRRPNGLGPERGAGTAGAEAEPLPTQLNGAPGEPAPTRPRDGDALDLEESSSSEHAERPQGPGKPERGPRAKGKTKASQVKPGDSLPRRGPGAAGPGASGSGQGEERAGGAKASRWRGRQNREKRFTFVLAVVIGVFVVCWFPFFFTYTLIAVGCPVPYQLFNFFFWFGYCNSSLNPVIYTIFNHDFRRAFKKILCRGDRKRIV
# [7] = target: Serotonin 1 (5-HT1) receptor (Rattus norvegicus, UniProt P28564+P30940+P19327+P28565); test: Binding affinity towards serotonin S1 receptor; type: protein assay
# Summary of the method: (§3)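 Rat brain crude synaptic membranes in 20 mM NaHEPES pH 7.5. Ligands: α1 cortex […] 0.4 nM, nonspecific with (-)-NE 100 μM, 30 min at 25 °C. […] D2 striatum [3H]spiperone 0.05 nM with (+)-butaclamol 1 μM, 45 min at 37 °C. S1 cortex [3H]5-HT 1 nM plus glutathione and MgCl2, with 5-HT 10 μM, 20 min at 37 °C. […] Samples filtered on GF/B and counted.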
# [8] = target: Adrenergic receptor alpha-2 (Rattus norvegicus) (UniProt P22086+P19328+P22909); test: Binding affinity towards alpha-2 adrenergic receptor at 1.0 uM concentration; type: protein assay
# [9] = species on record: Mus musculus; test: Gross behavioral effects ascertained in mice; W indicates weak stimulant or depressant activity of little significance.; type: functional, organism-based
# Summary of the method: (§4)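 Male Swiss Webster mice, 18–24 g, three per dose, given ip doses of 1, 3, 10, 30, 100 and 300 mg/kg. Observed for gross behavior and held for 4 days. Scored as weak (W), stimulant (S), depressant (D) or convulsant (C).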
# [10] = target: Muscarinic acetylcholine receptor (Rattus norvegicus) (UniProt P08482+P08483+P08485+P08911+P10980); test: Binding affinity towards Muscarinic acetylcholine receptor at 1.0 uM concentration; type: protein assay
# [11] = species on record: Rattus norvegicus; test: Inhibition of GABA uptake at 1 uM concentration.; type: functional
# [12] = target: T2, Adrenergic receptor alpha-1 (Rattus norvegicus, UniProt P15823+P23944+P43140); test: Binding affinity towards alpha-1 adrenergic receptor; type: protein assay
# T2 sequence (P15823 whole entry): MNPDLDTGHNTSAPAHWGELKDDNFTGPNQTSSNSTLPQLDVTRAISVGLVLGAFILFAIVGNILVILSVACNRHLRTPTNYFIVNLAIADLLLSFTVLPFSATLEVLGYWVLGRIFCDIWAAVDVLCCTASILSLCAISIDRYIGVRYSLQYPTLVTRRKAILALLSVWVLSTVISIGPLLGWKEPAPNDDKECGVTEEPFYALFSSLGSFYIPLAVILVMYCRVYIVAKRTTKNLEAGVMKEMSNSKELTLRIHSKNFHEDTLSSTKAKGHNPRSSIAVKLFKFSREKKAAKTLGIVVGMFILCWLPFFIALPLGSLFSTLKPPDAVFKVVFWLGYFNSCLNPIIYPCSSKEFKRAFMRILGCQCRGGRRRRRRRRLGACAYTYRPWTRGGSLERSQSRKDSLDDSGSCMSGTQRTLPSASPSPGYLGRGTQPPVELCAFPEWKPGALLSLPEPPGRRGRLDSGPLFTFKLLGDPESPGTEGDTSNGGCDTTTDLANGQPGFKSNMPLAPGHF
# T2 sequence (P23944 whole entry): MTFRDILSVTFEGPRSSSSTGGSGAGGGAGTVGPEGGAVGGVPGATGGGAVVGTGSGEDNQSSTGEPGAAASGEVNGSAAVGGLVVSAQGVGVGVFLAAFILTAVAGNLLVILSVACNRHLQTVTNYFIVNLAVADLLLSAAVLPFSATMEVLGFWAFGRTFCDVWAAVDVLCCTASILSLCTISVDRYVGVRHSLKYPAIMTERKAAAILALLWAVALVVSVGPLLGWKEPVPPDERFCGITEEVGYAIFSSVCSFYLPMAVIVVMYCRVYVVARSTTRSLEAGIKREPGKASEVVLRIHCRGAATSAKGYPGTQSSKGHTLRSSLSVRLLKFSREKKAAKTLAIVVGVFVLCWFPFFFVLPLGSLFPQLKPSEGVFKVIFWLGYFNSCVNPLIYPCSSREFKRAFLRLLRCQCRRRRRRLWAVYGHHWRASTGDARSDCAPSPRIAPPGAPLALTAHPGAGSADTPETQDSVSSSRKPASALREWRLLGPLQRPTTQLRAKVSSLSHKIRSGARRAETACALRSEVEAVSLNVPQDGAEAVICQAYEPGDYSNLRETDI
# T2 sequence (P43140 whole entry): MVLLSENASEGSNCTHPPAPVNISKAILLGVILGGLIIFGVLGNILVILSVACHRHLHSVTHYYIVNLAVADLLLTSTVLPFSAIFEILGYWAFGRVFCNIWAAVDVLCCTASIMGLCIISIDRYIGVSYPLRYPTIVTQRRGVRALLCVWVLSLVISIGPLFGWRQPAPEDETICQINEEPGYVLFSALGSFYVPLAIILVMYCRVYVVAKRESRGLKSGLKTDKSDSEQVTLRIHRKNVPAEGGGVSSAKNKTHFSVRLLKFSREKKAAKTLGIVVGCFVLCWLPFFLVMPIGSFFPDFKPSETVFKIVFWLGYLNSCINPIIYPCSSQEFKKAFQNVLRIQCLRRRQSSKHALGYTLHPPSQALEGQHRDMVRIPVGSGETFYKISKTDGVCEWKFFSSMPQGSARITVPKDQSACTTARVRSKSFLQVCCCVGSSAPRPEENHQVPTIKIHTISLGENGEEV
# [13] = species on record: Mus musculus; test: Antagonism of tetrabenazine (TBZ)-induced depression measured in mice by motor activity; type: functional
# Summary of the method: (§5)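 Nonfasted male Swiss Webster mice, 18–24 g, ten per dose level and in saline controls. Test compound given ip 30 min before tetrabenazine 32 mg/kg ip; dose expressed as free base. Motor activity and ptosis scored. Control response ≤90% corrected by Abbott's formula.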
# [14] = species on record: Mus musculus; test: Antagonism of tetrabenazine (TBZ)-induced depression in mice measured for ptosis; type: functional; summary of the method: as §5
# [15] = target: D(2) dopamine receptor (Rattus norvegicus) (UniProt P61169); test: Binding affinity towards dopamine receptor D2 at 1.0 uM concentration; summary of the method: as §3
# [16] = target: D(1A) dopamine receptor (Rattus norvegicus) (UniProt P18901); test: Binding affinity towards Dopamine receptor D1 at 1.0 uM concentration; summary of the method: as §3
# [17] = target: Serotonin 1 (5-HT1) receptor (Rattus norvegicus) (UniProt P28564+P30940+P19327+P28565); test: Binding affinity towards serotonin S1 receptor at 1.0 uM; type: protein assay; summary of the method: as §3
# [18] = target: Adrenergic receptor alpha-1 (Rattus norvegicus) (UniProt P15823+P23944+P43140); test: Binding affinity towards alpha-1 adrenergic receptor at 1.0 uM concentration; type: protein assay; summary of the method: as §3
# [19] = species on record: Mus musculus; test: Gross behavioral effects ascertained in mice; S indicates significant stimulant properties.; type: functional, organism-based; summary of the method: as §4
# [20] = target: Serotonin 2 (5-HT2) receptor (Rattus norvegicus) (UniProt P30994+P08909+P14842); test: Binding affinity towards 5-hydroxytryptamine 2 receptor at 1.0 uM concentration; type: protein assay; summary of the method: as §3
# [21] = target: Norepinephrine transporter (Rattus norvegicus) (UniProt Q9WTR4); test: Ability to inhibit the uptake of [3H]norepinephrine (NE) 0.1 uM concentration at rat brain synaptosomes; type: functional, subcellular
# Summary of the method: (§6)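 Male Wistar rat brain synaptosomes (P2 fraction): hypothalamus for NE, striatum for DA, cerebral cortex for 5-HT. Buffer is Tris- or HEPES-buffered salt medium with glucose, ascorbate and nialamide, pH 7.4 at 37 °C. Preincubated 10 min at 37 °C with compound. Uptake started with [3H]NE 100–300 nM, [3H]DA 50–300 nM or [3H]5-HT 100–200 nM, incubated 3 min (DA) or 6–10 min (NE, 5-HT). Blanks held on ice. Filtered, counted by scintillation.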
# [22] = target: Sodium-dependent serotonin transporter (Rattus norvegicus) (UniProt P31652); test: Ability to inhibit the uptake of [3H]- serotonin(5-HT) 0.1 uM concentration at rat brain synaptosomes; type: functional, subcellular; summary of the method: as §6
# [23] = species on record: Rattus norvegicus; test: Ability to inhibit the uptake of tritiated dopamine (DA) 1 uM concentration; type: functional
# Summary of the method: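 Rat brain synaptosomal [3H]dopamine uptake: striatal P2 fraction, test compound at 1.00 μM. Preincubated at 37 °C, then 50–300 nM [3H]DA for 3 min. Blanks on ice. Filtration and scintillation counting; percent inhibition of control uptake.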
# Chain of D(2) dopamine receptor (Rattus norvegicus) (P61169 whole entry): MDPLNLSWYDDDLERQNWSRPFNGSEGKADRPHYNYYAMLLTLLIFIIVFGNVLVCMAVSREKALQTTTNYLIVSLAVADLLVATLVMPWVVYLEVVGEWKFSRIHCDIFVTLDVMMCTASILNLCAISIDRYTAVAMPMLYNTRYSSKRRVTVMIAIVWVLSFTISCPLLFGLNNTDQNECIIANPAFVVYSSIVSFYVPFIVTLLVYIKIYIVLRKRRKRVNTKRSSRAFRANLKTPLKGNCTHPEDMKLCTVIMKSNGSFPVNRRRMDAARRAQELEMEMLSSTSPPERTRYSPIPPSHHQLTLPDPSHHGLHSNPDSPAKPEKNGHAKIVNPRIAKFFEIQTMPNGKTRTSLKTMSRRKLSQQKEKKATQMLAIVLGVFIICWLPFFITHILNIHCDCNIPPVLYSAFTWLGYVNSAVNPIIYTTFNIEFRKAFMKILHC
# Chain of D(2) dopamine receptor (P61169 whole entry): as above
# Chain of Sodium-dependent dopamine transporter (P23977 whole entry): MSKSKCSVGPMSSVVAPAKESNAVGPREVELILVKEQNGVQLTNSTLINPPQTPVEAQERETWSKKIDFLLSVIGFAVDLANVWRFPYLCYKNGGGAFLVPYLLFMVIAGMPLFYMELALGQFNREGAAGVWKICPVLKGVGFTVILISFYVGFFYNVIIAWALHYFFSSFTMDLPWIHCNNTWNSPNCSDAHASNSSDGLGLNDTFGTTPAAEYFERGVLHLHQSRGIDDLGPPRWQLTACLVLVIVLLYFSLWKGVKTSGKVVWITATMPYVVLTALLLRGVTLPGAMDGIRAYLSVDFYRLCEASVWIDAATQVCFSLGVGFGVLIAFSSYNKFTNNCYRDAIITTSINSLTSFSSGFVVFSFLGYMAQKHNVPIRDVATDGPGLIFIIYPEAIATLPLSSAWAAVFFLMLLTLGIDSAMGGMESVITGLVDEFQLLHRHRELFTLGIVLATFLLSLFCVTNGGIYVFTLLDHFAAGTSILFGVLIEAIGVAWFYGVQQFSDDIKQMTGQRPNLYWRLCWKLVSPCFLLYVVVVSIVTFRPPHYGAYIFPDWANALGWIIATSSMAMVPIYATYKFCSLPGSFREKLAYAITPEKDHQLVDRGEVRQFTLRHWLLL
# Chain of D(1A) dopamine receptor (Rattus norvegicus) (P18901 whole entry): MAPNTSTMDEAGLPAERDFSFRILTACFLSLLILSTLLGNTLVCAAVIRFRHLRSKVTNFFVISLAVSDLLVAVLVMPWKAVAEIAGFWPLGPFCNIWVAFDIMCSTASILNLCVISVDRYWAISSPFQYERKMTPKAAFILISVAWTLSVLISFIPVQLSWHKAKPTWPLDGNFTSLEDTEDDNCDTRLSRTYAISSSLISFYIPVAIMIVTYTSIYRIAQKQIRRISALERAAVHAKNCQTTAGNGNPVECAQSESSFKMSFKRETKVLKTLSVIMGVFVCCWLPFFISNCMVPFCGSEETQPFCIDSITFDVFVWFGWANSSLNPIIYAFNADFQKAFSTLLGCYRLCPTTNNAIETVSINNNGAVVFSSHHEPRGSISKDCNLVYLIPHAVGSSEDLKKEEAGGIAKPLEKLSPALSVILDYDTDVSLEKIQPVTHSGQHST
# Chain of Norepinephrine transporter (Q9WTR4 whole entry): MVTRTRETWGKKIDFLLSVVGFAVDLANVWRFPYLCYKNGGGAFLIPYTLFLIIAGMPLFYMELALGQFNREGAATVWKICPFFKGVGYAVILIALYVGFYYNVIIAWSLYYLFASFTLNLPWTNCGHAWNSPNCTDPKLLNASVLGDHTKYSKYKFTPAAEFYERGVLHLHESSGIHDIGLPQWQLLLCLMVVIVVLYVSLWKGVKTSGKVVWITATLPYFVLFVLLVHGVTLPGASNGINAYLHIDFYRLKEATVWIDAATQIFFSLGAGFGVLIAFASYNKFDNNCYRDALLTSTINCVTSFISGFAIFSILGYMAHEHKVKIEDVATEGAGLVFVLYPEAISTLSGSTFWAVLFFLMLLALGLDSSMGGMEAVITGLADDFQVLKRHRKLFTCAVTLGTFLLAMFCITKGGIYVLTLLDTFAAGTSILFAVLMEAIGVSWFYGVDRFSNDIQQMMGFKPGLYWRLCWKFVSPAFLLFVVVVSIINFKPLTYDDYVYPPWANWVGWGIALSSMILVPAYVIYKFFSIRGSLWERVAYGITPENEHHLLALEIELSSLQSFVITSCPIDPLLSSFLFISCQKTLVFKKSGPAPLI
# Chain of Sodium-dependent serotonin transporter (Rattus norvegicus) (P31652 whole entry): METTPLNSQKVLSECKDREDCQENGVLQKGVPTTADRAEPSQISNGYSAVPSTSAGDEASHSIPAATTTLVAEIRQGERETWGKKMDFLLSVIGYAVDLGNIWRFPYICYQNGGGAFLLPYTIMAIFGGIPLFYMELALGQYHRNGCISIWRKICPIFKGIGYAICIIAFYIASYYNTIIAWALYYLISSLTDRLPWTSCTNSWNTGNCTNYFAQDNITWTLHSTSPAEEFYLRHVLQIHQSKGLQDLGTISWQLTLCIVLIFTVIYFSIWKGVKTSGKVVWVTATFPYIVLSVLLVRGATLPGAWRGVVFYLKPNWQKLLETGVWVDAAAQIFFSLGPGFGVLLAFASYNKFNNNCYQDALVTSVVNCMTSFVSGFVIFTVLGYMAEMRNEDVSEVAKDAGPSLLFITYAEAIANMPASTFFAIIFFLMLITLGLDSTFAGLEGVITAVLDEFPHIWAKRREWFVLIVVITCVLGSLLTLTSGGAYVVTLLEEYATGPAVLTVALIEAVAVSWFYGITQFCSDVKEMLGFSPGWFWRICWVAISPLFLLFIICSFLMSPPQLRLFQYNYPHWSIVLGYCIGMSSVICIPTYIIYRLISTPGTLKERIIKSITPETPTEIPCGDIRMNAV
# Chain of Serotonin 2 (5-HT2) receptor (Rattus norvegicus) (P08909 whole entry, looked up): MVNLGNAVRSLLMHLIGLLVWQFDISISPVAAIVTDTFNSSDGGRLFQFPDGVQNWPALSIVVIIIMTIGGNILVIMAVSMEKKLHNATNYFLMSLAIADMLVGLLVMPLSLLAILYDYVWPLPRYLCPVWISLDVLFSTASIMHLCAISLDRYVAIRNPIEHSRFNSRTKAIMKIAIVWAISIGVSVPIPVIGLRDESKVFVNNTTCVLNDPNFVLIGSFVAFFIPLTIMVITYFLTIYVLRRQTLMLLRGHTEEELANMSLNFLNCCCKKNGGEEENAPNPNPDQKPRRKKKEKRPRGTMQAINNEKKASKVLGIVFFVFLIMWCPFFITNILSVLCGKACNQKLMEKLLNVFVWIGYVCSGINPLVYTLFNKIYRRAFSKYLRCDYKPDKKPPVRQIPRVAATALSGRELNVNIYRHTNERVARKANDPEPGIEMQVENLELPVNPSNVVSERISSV
# Chain of Serotonin 2 (5-HT2) receptor (Rattus norvegicus) (P14842 whole entry, looked up): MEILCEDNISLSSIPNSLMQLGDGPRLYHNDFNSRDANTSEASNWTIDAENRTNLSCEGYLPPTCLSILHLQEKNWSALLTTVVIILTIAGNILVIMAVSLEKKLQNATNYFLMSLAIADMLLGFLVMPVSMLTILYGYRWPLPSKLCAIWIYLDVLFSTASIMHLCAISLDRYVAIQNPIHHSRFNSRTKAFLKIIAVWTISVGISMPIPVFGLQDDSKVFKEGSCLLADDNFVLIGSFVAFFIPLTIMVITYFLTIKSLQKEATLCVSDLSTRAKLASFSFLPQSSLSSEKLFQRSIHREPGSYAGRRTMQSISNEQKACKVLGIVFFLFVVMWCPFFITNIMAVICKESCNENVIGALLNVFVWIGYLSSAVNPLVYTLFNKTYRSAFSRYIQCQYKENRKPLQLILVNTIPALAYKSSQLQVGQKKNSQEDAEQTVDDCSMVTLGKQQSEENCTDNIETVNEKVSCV
# Chain of Serotonin 2 (5-HT2) receptor (Rattus norvegicus) (P30994 whole entry, looked up): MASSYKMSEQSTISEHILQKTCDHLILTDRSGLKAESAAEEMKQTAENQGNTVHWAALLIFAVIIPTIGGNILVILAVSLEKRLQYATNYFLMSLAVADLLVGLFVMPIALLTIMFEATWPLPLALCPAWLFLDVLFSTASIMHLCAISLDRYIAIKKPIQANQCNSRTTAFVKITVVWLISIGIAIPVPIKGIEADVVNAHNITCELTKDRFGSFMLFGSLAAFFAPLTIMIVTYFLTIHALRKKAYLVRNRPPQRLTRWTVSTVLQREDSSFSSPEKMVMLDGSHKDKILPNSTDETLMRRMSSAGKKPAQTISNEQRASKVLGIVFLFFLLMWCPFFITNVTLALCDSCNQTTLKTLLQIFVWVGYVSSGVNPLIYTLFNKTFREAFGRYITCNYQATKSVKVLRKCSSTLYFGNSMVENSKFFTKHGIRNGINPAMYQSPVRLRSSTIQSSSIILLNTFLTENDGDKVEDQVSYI
# Chain of Norepinephrine transporter (Rattus norvegicus) (Q9WTR4 as listed by the source): as the sequence (Q9WTR4 whole entry) above
structure (smiles),measurement,setting,value
c1ccc([C@@H]2CN3CC[C@H]3c3ccccc32)cc1,Ki,[1],1.62 µM
same,ED50,[2],inactive
same,ED50,[3],inactive
same,Ki,[4],0.866 µM
CN(C)CCCN1c2ccccc2CCc2ccc(Cl)cc21 [CLOMIPRAMINE],Ki,[5],0.056 µM
same,Ki,[6],0.051 µM
same,Ki,[7],5 µM
Clc1ccccc1[C@@H]1CN2CCC[C@@H]2c2ccccc21 (stereo in doubt; 24b),inhibition,[8],12%
same,behavior,[9],Partial stimulant
same,inhibition,[10],6%
same,inhibition,[11],16%
c1ccc([C@@H]2CN3CCC[C@@H]3c3ccccc32)cc1 (stereo in doubt; 7b),Ki,[5],0.875 µM
same,Ki,[6],0.75 µM
same,Ki,[12],0.172 µM
same,Ki,[7],> 10 µM
same,ED50,[13],0.34 mg/kg
same,ED50,[14],0.07 mg/kg
CSc1ccc([C@@H]2CN3CCC[C@@H]3c3ccccc32)cc1 (stereo in doubt; 48b),inhibition,[15],4%
same,inhibition,[16],24%
same,inhibition,[11],10%
CN(C)CCCN1c2ccccc2CCc2ccccc21 [IMIPRAMINE],inhibition,[15],63%
same,Ki,[6],4.9 µM
same,inhibition,[17],15%
same,ED50,"[14]; Mus musculus, read-out: ED50",0.78 mg/kg
Clc1ccc([C@@H]2CN3CCC[C@@H]3c3ccccc32)cc1Cl,inhibition,[15],37%
same,Ki,[6],0.99 µM
same,inhibition,[18],33%
same,Ki,[1],0.00099 µM
same,Ki,[7],0.465 µM
same,behavior,[19],Stimulant
same,ED50,"[13]; Mus musculus, read-out: ED50",0.39 mg/kg
same,inhibition,[20],24%
same,inhibition,[10],9%
same,Ki,[4],0.00068 µM
same,ED50,"[14]; Mus musculus, read-out: ED50",0.14 mg/kg
FC(F)(F)c1cccc([C@@H]2CN3CCC[C@@H]3c3ccccc32)c1 (stereo in doubt; 37b),inhibition,[8],7%
same,behavior,[9],Partial stimulant
same,inhibition,[16],17%
same,inhibition,[10],1%
same,inhibition,[11],16%
C[C@@]12CCCN1CCc1ccccc12,inhibition,[21],6%
same,inhibition,[22],2%
same,ED50,[2],inactive
same,behavior,[9],Weak
same,ED50,[3],inactive
same,Inhibition,[23],15%
